hIAP activ: human IAP activation. AID 2524. purified human IAP, CDP-Star luminescence, 30 min; active compounds read high; 1 = vehicle-only enzyme, 0 = enzyme-free background. P09923. activation factor at 10 µM. 330,000 tested, 0.16% active;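 active means activation factor of the enzyme at least 2-fold when tested at 20 µM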
Target sequence (P09923 whole entry, looked up): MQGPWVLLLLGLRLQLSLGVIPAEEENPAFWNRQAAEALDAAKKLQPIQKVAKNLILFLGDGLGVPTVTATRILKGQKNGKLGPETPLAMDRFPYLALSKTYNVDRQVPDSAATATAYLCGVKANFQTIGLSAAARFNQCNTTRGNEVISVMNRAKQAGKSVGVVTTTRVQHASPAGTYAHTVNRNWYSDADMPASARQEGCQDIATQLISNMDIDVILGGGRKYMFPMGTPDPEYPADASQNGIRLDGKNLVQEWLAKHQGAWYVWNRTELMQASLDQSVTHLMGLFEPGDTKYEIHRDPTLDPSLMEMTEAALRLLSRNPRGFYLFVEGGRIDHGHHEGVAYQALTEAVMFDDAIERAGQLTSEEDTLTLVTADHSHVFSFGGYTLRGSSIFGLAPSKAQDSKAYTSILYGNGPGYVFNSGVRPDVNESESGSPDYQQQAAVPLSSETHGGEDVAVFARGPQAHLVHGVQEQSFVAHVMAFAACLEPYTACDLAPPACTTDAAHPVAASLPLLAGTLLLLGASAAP
bIAP inhibitor: intestinal alkaline phosphatase (bovine) inhibition; purified bovine IAP, CDP-star luminescence, 30 min; inhibition, % at 20 µM; 190,000 tested, under 10 active; AID 1019;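 active means over 50% inhibition of intestinal alkaline phosphatase at 20 µM in the single-dose screen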
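Incubation: 30 min reaction at room temperature / Material: purified bovine intestinal alkaline phosphatase (IAP) enzyme / Input: enzyme at 1/65,000,000 dilution / Dosing: 20 µM single dose / Signal: CDP-star luminescence signal / Reagent: CDP-star chemiluminescent phosphatase substrate, 30 µM final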
mIAP block: mouse IAP inhibition; 330,000 tested, 0.2% active; purified mouse IAP, CDP-Star luminescence, 30 min; inhibition, % at 10 µM;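 active means inhibition of at least 40% at 10 µM in the primary screen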;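 further: plate controls were DMSO with enzyme for no effect and no enzyme wells for full effect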
hIAP inh: blocks human intestinal alkaline phosphatase | AID 2544 | inhibition, % at 10 µM | purified IAP, CDP-Star luminescence, 30 min | 330,000 tested, 0.12% active | P09923;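 active means inhibition reaching a set limit with compound at 10 µM in the primary screen, cut at about 35% in these data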;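 further: plate controls were DMSO wells with enzyme for no effect and no-enzyme buffer wells for full effect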
bIAP act: intestinal alkaline phosphatase (bovine) activation. purified bovine IAP, CDP-star luminescence, 30 min; active compounds read high; fold of DMSO-control signal, blank-subtracted. 200,000 tested, 0.17% active. AID 1016. activation factor at 20 µM;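 active means activation factor of 2 or more at 20 µM, a signal rise over negative controls twice the positive control's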
mIAP activ: mouse IAP activation; AID 2805; muIAP, CDP-Star luminescence, 30 min; active compounds read high; 1 = vehicle-only enzyme signal, 0 = enzyme-free wells; 330,000 tested, 0.24% active; activation factor at 10 µM;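 active means activation factor of at least 2 at 20 µM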
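Assay system: mouse IAP enzyme / Compound: DMSO-dissolved test compounds / Timing: 30 min, room temperature / Measured by: luminescence from enzymatic CDP-Star hydrolysis / Control set: DMSO-only wells, enzyme-free buffer wells as negative control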
An asterisk follows results filed as active; nt = no result given. Most compounds without a hit are left out; they make up all but 0.72% or so of the library.

SMILES	hIAP activ	bIAP inhibitor	mIAP block	hIAP inh	bIAP act	mIAP activ
CCN(CC)c1nc(OCCNC(=O)Nc2ccccc2)nc(N(CC)CC)n1	1.1	-42	-148	-11	1.4	2.5*
COc1ccc(C(CC(=O)Nc2ccccc2OC)n2cccc2)cc1 (centres undefined)	1	11	0	-5	0.9	1
COc1ccc(OC)c(/C=N/NC(=O)c2[nH]ncc2Br)c1	1.7	nt	-6	-69	nt	1.1
Cn1c(CC(=O)Nc2ccccc2Cl)nnc1SCC(=O)Nc1nncs1	1.1	nt	-6	-6	nt	1.1
COc1cc(CNCCc2c[nH]c3ccccc23)ccc1OCc1ccc(F)cc1	0.85	-187	7	15	2.9*	0.93
Cn1cnnc1SCC(=O)N1CCN(C(=O)c2ccco2)CC1	0.91	20	-3	9	0.8	1
COCCNC(=O)C(c1cccc(OC)c1)N(Cc1cccs1)C(=O)Cn1nnc2ccccc21 (centres undefined)	0.92	9	-2	8	0.9	1
O=C(CSC(=S)N1CCN(c2ccccc2)CC1)Nc1nc(-c2ccccc2)c(-c2ccccc2)o1	1.1	-123	9	-11	2.2*	0.91
Cc1n[nH]c(C)c1CCN(C)Cc1cn(C)nc1-c1ccc2c(c1)OCCO2	1.1	-3	3	-13	1	0.97
O=C(CCCN1C(=O)/C(=C\c2ccco2)SC1=S)Nc1ccc2ccccc2c1	0.99	9	41*	1	0.9	0.59
CC(=O)Nc1cccc(-c2csc(N)n2)c1	1.2	6	-6	-16	0.9	1.1
CC(C)CNS(=O)(=O)c1ccc(NC(=O)Cn2nc(-c3ccc(F)cc3)ccc2=O)cc1	2.8*	27	-7	-180	0.7	1.1
CCCN(CC(=O)Nc1ccc(C(C)=O)cc1)CC(=O)Nc1ccccc1C	1	12	-6	-1	0.9	1.1
COC(=O)c1cccc(Oc2nc3c(c(=O)n(C)c(=O)n3C)n2Cc2ccc(C)cc2)c1	1	nt	-1	-5	nt	1
CCOC(=O)C1(CC2CCCCO2)CCN(C(=O)Nc2cccc(SC)c2)CC1 (centres undefined)	1.4	-18	-141	-45	1.2	2.4*
O=C(Nc1cccc(Cl)c1)c1cc(N=Nc2ccc([N+](=O)[O-])cc2Cl)ccc1O	0.61	nt	26	38*	nt	0.74
O=C(CCS(=O)(=O)c1cccc2nsnc12)NCc1ccccc1	1.1	9	-8	-7	0.9	1.1
Cc1ccc(NC(=O)Nc2ccc(F)c(Cl)c2)cc1	1.1	31	-188	-14	0.7	2.9*
Cc1ccc(NC(=O)CSc2nc3ccccc3c(=O)n2CCCN2CCCCC2)cc1C	1.1	-141	-16	-13	2.4*	1.2
COc1cc(CNCc2ccccn2)ccc1OCc1ccc(Cl)cc1Cl	1.6	-174	-25	-59	2.7*	1.3
COc1ccc(S(=O)(=O)N(C)C[C@H]2Oc3ccc(NC(=O)Cc4ccccc4)cc3C(=O)N([C@H](C)CO)C[C@@H]2C)cc1	1	nt	-28	-1	nt	1.3
COc1cccc(OCCNC(=O)Nc2cc(F)c(F)cc2Cl)c1	1.1	-10	-133	-13	1.1	2.3*
O=C(CSc1ncccn1)Nn1cnnc1	0.97	5	4	3	1	0.96
COc1cc(C(=O)N2CCN(C(=O)CC(C)C)CC2)cc(OC)c1OC	1.1	0	40*	-7	1	0.6
Fc1ccc(-c2n[nH]c(=S)n2/N=C/c2c[nH]c3ccccc23)cc1	1.3	-113	-16	-28	2.1*	1.2
SMILES	hIAP activ	bIAP inhibitor	mIAP block	hIAP inh	bIAP act	mIAP activ
COc1ccc(C=NNc2ccc([N+](=O)[O-])cc2S(=O)(=O)Nc2ccccc2C(=O)O)cc1OC	0.91	nt	42*	9	nt	0.58
CCCCCCOc1ccc(C(=O)NCCCn2ccnc2)cc1	1.4	-101	-17	-37	2*	1.2
NC(=O)c1sc2nc(-c3cccnc3)ccc2c1N	0.86	nt	1	14	nt	0.99
CCN(CC(=O)NCc1ccc(F)cc1)Cc1nc2ccccc2c(=O)[nH]1	1	-100	-15	-5	2*	1.2
CC1=Nc2ccccc2N=C(NC(=O)CSC(=S)N2CCCCC2)C1c1ccccc1 (centres undefined)	1	nt	-4	-1	nt	1
COc1cccc(NC(=O)NCC2CCN(Cc3ccc(F)cc3)CC2)c1	1.4	nt	-96	-36	nt	2
COC(=O)CCC(=O)Nc1ccc(Cl)c(Cl)c1	0.92	16	3	8	0.8	0.97
Cc1cc(OCC(C)C)ccc1/C(O)=C1/C(=O)C(=O)N(Cc2cccnc2)C1c1ccncc1 (centres undefined)	1.1	1	6	-6	1	0.94
CCCCNC(=S)Nc1ccc(Oc2ccccc2)cc1	1.1	23	-135	-10	0.8	2.3*
CN(CC(=O)Nc1cccc(S(=O)(=O)N2CCOCC2)c1)CC(=O)Nc1ccc(Cl)c(C(F)(F)F)c1	0.94	nt	-4	6	nt	1
CCOC(=O)N1CCC(NC(=O)c2ccc3c(c2)sc2nc(-c4ccccc4)cn23)CC1	1.2	-5	-3	-23	1	1
CCOc1ccc(-c2n[nH]c(=S)o2)cc1	1.2	-23	44*	-22	1.2	0.56
O=C1/C(=C/c2ccc(F)cc2)SC(=S)N1N1CCOCC1	0.88	nt	4	12	nt	0.96
C1CCC(c2nn3c(-c4n[nH]c5c4CCC5)nnc3s2)CC1	1	-334	2	-1	4.3*	0.98
O=C(N/N=C/c1ccc(O)cc1)c1cc(-c2ccc3c(c2)OCO3)n[nH]1	0.65	11	14	36*	0.9	0.86
Cc1cc(C(=O)OCC(=O)Nc2cc(S(=O)(=O)N(C)C)ccc2Cl)c2ccccc2n1	0.97	0	1	3	1	0.99
COC(=O)c1ccc(CSc2nc3ccccc3[nH]2)o1	0.91	10	2	9	0.9	0.98
COc1cccc(-c2cnc(NCc3cc(Cl)ccc3O)n2C)c1	0.79	-117	4	21	2.2*	0.96
O=C(Nc1ccc(Cl)c(C(F)(F)F)c1)NC1CC2CCCC(C1)N2C1CC1 (centres undefined)	0.92	nt	-337	8	nt	4.4*
CCOC(=O)c1cc(-c2ccccc2)nn1CC1CC(c2ccc(OC)cc2)=NO1 (centres undefined)	1.1	nt	-3	-15	nt	1
O=C(Cc1ccc(Br)cc1)Nc1nc2ccccc2[nH]1	1.6	nt	3	-56	nt	0.97
O=C(O)c1cc2c(cc1NC(=O)C1CCCC1)OCCO2	1	nt	5	-2	nt	0.95

From PubChem BioAssay
